Measured values published in article PMC7641989 (Nature biotechnology, 2020).
Where a SMILES comes first, the peptide text is derived from it. [ ]: non-standard residue; d: D form.

Tests used:
WD-fed LDLr-/- mice [1] = assay: In vivo safety during 10-week daily oral dosing; set-up: species or system mouse
How it was run: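 Mice were weaned at 4 weeks and fed chow, then switched at 8–12 weeks to Western diet for 10 weeks. Test compound was dissolved by sonication in PBS (pH 7.4) with 1% sucrose, given ad libitum in drinking water at 180 µM and refreshed daily or every other day. Vehicle controls received PBS/1% sucrose. Liver enzyme activities in plasma were measured by enzymatic assays.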

[2] = tested on: gut microbiota from cecum of WD-fed LDLr-/- mice; assay: In vitro en masse gut microbiota screening assay; format: cell-based, mouse; details: en masse screen, result in words
How it was run: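 Cecal contents came from female LDLr-/- mice (8–10 weeks) fed WD for two weeks, pooled from 3 co-housed mice, with all steps anaerobic. The PBS suspension was diluted 1:12.5 in Chopped Meat Carbohydrate Broth and dosed with test compound at a final 16 or 64 µM. Ampicillin (4 µg/mL) and chloramphenicol (8 µg/mL) were controls. Samples ran 20 h at 37 °C with hourly OD600, then 16S sequencing gave genus-level Shannon diversity and the Bacteroidetes:Firmicutes ratio.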

[3] = LC-MS SIM quantitation of peptide levels in feces; format: in vivo, mouse; details: pharmacokinetic and excretion studies, result in words
How it was run: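 Intact test compound was measured in extracted feces by LC-MS selected ion monitoring of the parent ions. Standard curves came from two independent extractions. Fecal samples were taken at week 5 (n=4 mice per group) and measured in duplicate. Daily dry fecal output was weighed over 24 h in individually housed mice. Expected maximum fecal level was calculated from the 0.18 mM drinking-water concentration, water intake and fecal output.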

WD-fed LDLr-/- mice [4] = assay: Analysis of atherosclerosis; format: in vivo, mouse; details: completion of the 10-week study, en face staining, vs vehicle
How it was run: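 LDLr-/- mice, moved from chow to Western diet (15.8% fat, 1.25% cholesterol, no cholate) at 8–12 weeks, given test compound at 180 µM in drinking water (PBS pH 7.4, 1% sucrose; vehicle alone for controls) for 10 weeks. Lesions assessed by en face staining of the entire aorta and by aortic root sectioning. n=8 treated, 18 vehicle; mean ± SD, one-way ANOVA with Dunnett test.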

WD-fed LDLr-/- mice [5] = assay: Plasma total cholesterol in peptide-treated WD-fed mice; format: in vivo, mouse
How it was run: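 Western-diet-fed LDLr-/- mice received test compound at 180 µM in drinking water (PBS pH 7.4, 1% sucrose; vehicle controls) starting with the diet switch. Plasma total cholesterol was measured enzymatically at the two-week blood draw. Results given as mean ± SD.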

[6] = Pharmacokinetics, LC-MS SIM quantitation in plasma; format: in vivo, mouse; details: pharmacokinetic and excretion studies, result in words
[7] = 10 weeks daily oral administration, n=7 treated mice

Structure (SMILES) | signs of discomfort or toxicity (WD-fed LDLr-/- mice [1]; 10-week daily-dosing regimen, ad libitum in the drinking water, ~35 mg/kg/day) | liver weights and spleen weights (WD-fed LDLr-/- mice [1]; [7]) | plasma levels of ALT and AST (WD-fed LDLr-/- mice [1]; [7]) | body weights (WD-fed LDLr-/- mice [1]; during the 10-week treatment, n=7 treated mice) | remodeling of the microbiota community in vitro [2] | stability in the gut [3] | reduction of whole aorta atherosclerotic lesion area (WD-fed LDLr-/- mice [4]) [%] | reduction of plasma total cholesterol compared to the untreated WD group (WD-fed LDLr-/- mice [5]; two-week time point, oral in drinking water, ~35 mg/kg/day) [%] | oral systemic bioavailability [6] | total plasma cholesterol compared to vehicle controls (WD-fed LDLr-/- mice [5]; 2-wk timepoint, oral dosing, result in words)
CC(C)C[C@@H]1NC(=O)[C@@H](Cc2c[nH]c3ccccc23)NC(=O)[C@H](CCCCN)NC(=O)[C@@H](Cc2c[nH]cn2)NC(=O)[C@H](CO)NC(=O)[C@@H](Cc2c[nH]cn2)NC(=O)[C@H](CCCCN)NC(=O)[C@@H](Cc2c[nH]c3ccccc23)NC1=O [peptide 1] (cyclo([dW]L[dW]K[dH]S[dH]K)) | no signs of discomfort or toxicity | did not significantly differ from vehicle controls | did not significantly differ from vehicle controls | did not differ from vehicle controls | did remodel the microbiota community in vitro | remain largely intact throughout the gut | 37 | 37 | non-absorbable (lack oral systemic bioavailability) | –
NC(=O)CC[C@@H]1NC(=O)[C@@H](Cc2c[nH]cn2)NC(=O)[C@H](Cc2c[nH]cn2)NC(=O)[C@@H](CCC(N)=O)NC(=O)[C@H](Cc2ccc(O)cc2)NC(=O)[C@@H](Cc2c[nH]c3ccccc23)NC(=O)[C@H](Cc2c[nH]c3ccccc23)NC(=O)[C@@H](Cc2ccccc2)NC1=O [peptide 15] (cyclo(H[dH]Q[dF]W[dW]Y[dQ])) | – | – | – | – | remodeled the gut microbiota in vitro, but not toward a CHD-like state | – | – | – | – | did not reduce plasma total cholesterol levels
